This passage reports inhibition and IC50 results from ChEMBL document CHEMBL1145619, “Conformation-activity relationship on novel 4-pyridylmethylthio derivatives with antiangiogenic activity” (Bioorg Med Chem Lett, 2008).

In test [1] the target is T1, Vascular endothelial growth factor receptor 2 (Homo sapiens, UniProt P35968). Description: Inhibition of KDR at 10 uM by ELISA. The method in brief: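 KDR kinase activity measured with a commercial kinase assay development kit by ELISA. The read-out is the phosphorylation level of a biotinylated peptide containing Tyr in its sequence. The table gives IC50 values, and gives percent inhibition at 10 µM where the IC50 exceeded the range.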

Test [2] concerns the target T1, Vascular endothelial growth factor receptor 2. Description: Inhibition of KDR by ELISA. The procedure, abridged:
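KDR kinase activity measured with a commercial kinase assay development kit by ELISA. The read-out is the phosphorylation level of a biotinylated peptide containing Tyr in its sequence.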
Background: In an ELISA, binding on a coated surface is turned into a signal by an enzyme label.

Another test has as its system HUVEC. Briefly: Antiproliferative activity against VEGF-induced HUVEC cells. To be noted: Homo sapiens. The class given is functional, cell-based.

T1 sequence (P35968 whole entry): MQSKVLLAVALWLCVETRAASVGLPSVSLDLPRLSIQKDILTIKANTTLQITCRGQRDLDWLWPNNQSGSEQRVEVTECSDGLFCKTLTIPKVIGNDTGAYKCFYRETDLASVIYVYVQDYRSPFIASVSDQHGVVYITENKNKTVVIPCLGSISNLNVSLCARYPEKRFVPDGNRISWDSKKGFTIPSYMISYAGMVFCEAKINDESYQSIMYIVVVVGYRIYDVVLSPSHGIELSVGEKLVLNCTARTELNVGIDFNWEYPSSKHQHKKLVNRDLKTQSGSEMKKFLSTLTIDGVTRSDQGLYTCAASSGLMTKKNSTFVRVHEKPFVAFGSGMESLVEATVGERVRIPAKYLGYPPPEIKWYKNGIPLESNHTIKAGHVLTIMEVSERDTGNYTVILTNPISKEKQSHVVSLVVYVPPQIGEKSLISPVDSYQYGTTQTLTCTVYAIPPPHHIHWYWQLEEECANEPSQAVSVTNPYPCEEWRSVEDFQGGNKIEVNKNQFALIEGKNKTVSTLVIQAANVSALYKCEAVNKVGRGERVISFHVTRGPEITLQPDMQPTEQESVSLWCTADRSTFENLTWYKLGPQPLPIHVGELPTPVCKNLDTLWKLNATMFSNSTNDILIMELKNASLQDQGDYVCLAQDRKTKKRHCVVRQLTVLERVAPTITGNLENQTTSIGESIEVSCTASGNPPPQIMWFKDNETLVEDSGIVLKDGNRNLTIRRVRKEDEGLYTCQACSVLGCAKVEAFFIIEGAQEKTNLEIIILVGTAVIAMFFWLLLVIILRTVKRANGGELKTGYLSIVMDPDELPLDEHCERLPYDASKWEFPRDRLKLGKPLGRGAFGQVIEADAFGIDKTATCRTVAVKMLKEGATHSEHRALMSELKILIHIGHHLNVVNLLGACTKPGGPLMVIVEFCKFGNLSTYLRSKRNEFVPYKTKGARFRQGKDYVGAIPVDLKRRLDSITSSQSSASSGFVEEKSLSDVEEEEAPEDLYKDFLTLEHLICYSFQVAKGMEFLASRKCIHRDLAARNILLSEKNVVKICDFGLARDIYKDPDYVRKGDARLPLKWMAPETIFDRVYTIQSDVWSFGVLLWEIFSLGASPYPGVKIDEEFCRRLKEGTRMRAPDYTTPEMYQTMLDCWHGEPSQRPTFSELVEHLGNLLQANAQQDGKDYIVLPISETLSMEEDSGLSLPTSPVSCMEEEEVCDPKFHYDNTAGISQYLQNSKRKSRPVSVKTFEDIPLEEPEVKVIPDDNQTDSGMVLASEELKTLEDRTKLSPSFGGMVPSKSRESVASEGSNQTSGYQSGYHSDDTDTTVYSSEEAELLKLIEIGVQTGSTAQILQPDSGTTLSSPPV

In test [1], `O=C(Nc1ccc(Cl)cc1)c1ccccc1OCc1ccncc1` returned an inhibition of 54%. Also, the IC50 in test [2] was above 1000 nM; in the test on HUVEC, above 2000 nM.

`O=C(Nc1ccc(Cl)cc1)c1cccnc1SCc1ccncc1`: 26 nM corresponded to half-maximal inhibition in test [2] (IC50).

In test [1], `S=C(Nc1ccc(Cl)cc1)c1ccccc1OCc1ccncc1` showed an inhibition of 0%. The same molecule came in with an IC50 in test [2] above 1000 nM.

In the test on HUVEC, `Clc1ccc(Nc2nnc(Cc3ccncc3)c3ccccc23)cc1` displayed a half-inhibitory concentration (IC50) of 6 nM.

Take `O=C(Nc1ccc(Cl)cc1)c1ccccc1SCc1ccncc1`: the IC50 in test [2] was 46 nM. This lies in the double-digit nanomolar range.

A word on the inhibition: it is the percentage by which the read-out fell short of the control. A higher inhibition goes with a response far below the control. For orientation: IC50 means the point on the concentration scale where inhibition reaches its midpoint. A low value points to greater potency in that assay.
